{"data": "Results collected from several papers", "BCHE": "Cholinesterase (BCHE, Homo sapiens, UniProt P06276)", "Oprk1": "Kappa-type opioid receptor (Oprk1, Mus musculus, UniProt P33534)", "note": "Each line is one published result; the experiments were not run side by side."}
{"SMILES": "COc1cc(/C=C/C(=O)O)ccc1OCc1cn(CC(=O)Nc2ccc(C)cc2)nn1", "target": "BCHE", "effect on": "enzyme activity", "action": "inhibitor", "technique": "Ellman", "tested at": "40 µM", "measurement": "inhibition", "result": "48.5%"}
{"SMILES": "CC(C)[C@H](CN1CCc2ccccc2C1)NC(=O)c1cccc(-c2cccc(O)c2)c1", "target": "Oprk1", "effect on": "ligand displacement", "technique": "radioligand", "tested at": "10 µM", "measurement": "inhibition", "result": "81%"}
{"SMILES": "COc1cc(/C=C/C(=O)O)ccc1OCc1cn(CC(=O)Nc2ccc(Cl)cc2Cl)nn1", "target": "BCHE", "effect on": "enzyme activity", "action": "inhibitor", "technique": "Ellman", "tested at": "40 µM", "measurement": "inhibition", "result": "58.2%"}
{"SMILES": "CC(C)CC(=O)OC[C@H]1O[C@@](C#N)(c2ccc3c(N)ncnn23)[C@H](O)[C@@H]1O", "target": "Neuronal acetylcholine receptor; alpha3/beta4 (Homo sapiens, UniProt P30926+P32297)", "effect on": "cell-free assay", "tested at": "20 µM", "measurement": "inhibition", "result": "-5%"}
{"SMILES": "c1cncc([C@@H]2CCCN2)c1", "target": "Muscarinic acetylcholine receptor M5 (CHRM5, Homo sapiens, UniProt P08912)", "effect on": "ligand displacement", "tested at": "50 µM", "measurement": "inhibition", "result": "-2.02%"}
{"SMILES": "CC(C)[C@H](CN1CCc2ccccc2C1)NC(=O)Cc1c[nH]c2ccccc12", "target": "Oprk1", "effect on": "ligand displacement", "technique": "radioligand", "tested at": "10 µM", "measurement": "inhibition", "result": "90%"}
{"SMILES": "CN1CCC[C@H]1c1cccnc1", "target": "Sodium-dependent noradrenaline transporter (SLC6A2, Homo sapiens, UniProt P23975)", "effect on": "ligand displacement", "tested at": "50 µM", "measurement": "inhibition", "result": "8.2%"}
{"SMILES": "[2H]c1c([2H])c([C@]2([2H])CCCN2C(=O)C(C)(C)Oc2ccc3cn[nH]c3c2)c([2H])c([2H])c1C([2H])([2H])[2H]", "target": "MAP kinase-interacting serine/threonine-protein kinase 2 (MKNK2, Homo sapiens, UniProt Q9HBH9)", "effect on": "binding", "technique": "competition with immobilised ligand", "tested at": "1 µM", "measurement": "remaining binding", "result": "100%"}
